This passage reports Activity results from ChEMBL document CHEMBL1156509, “Survival in the presence of antifungals: genome-wide expression profiling of Aspergillus niger in response to sublethal concentrations of caspofungin and fenpropimorph” (2007).

The source made the active and inactive calls. The rule behind the calls is not given here.

Common to all, as to format: functional, organism-based
The subject of test [1] is Aspergillus niger. Briefly: Antifungal activity against Aspergillus niger RD6.47 at 104.2 ug/mL by microtiter plate. An outline of the steps:
(§1)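 Reporter conidia (2×10^4 per well) were pre-grown 6 h at 37 °C in 2× CM in glass-bottom plates. An equal volume of a 2-fold dilution series (seven concentrations) was added, then 3 h at 30 °C. Medium was discarded and adherent germlings imaged. Growth inhibition was scored 0/1/2 from hyphal length.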

In test [2] the test system is Aspergillus niger. Briefly: Antifungal activity against Aspergillus niger JvD1.1 at 104.2 ug/mL by microtiter plate. A digest of the protocol: as §1
Test [3] relates to Aspergillus niger. Briefly: Induction of GFP tagged PagsA-H2B expression in Aspergillus niger RD6.47 at 104.2 ug/mL by fluorescence microscopy. An outline of the steps: (§2)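 agsA promoter-GFP reporters, cytoplasmic (JvD1.1) or nuclear H2B-targeted (RD6.47). Germlings pre-grown 6 h at 37 °C in 2× CM, exposed 3 h at 30 °C to seven 2-fold dilutions. GFP levels were scored by fluorescence microscopy as 0 (basal), 1 (intermediate) or 2 (high). Controls: gpdA-H2B-GFP strain MA26.1 (positive), N402 (negative).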

Test [4] relates to Aspergillus niger. Briefly: Induction of GFP tagged PagsA expression in Aspergillus niger JvD1.1 at 104.2 ug/mL by fluorescence microscopy. An outline of the steps: as §2

For the compound `CCCCCCC(=O)CCCCCC/C=C/C[C@@H](O)[C@H](O)[C@@](N)(CO)C(=O)O`, the outcome in test [1], in test [2], in test [3] and in test [4] was inactive.

`CCCCNC(=O)n1c(NC(=O)OC)nc2ccccc21`: the outcome in test [1] and in test [2] was Active. Besides, the result in test [3] and in test [4] was inactive.

Consider `CCCN(CC)CC1COC2(CCC(C(C)(C)C)CC2)O1` (stereo not drawn), for which the outcome in test [1], in test [2], in test [3] and in test [4] was Active.

As for `CN(C/C=C/C#CC(C)(C)C)Cc1cccc2ccccc12`, the result in test [3] and in test [4] was Active.

In the case of `COC(=O)N(OC)c1ccccc1COc1ccn(-c2ccc(Cl)cc2)n1`, the outcome in test [1] and in test [2] was Active. Also, the result in test [3] and in test [4] was inactive.
